# Data as given in ChEMBL document CHEMBL4308887, “Synthesis and biological evaluation of clovamide analogues with catechol functionality as potent Parkinson's disease agents in vitro and in vivo” (Bioorg Med Chem Lett, 2019).
# Active and inactive are the calls of the source. No cut-off for these calls is given here.
# Key:
# SH-SY5Y [1] = assay: Neuroprotection against H2O2-induced cell death in human SH-SY5Y cells at 100 uM preincubated for 6 hrs followed by H2O2 addition and measured after 24 hrs by MTT assay relative to control; format: functional
# Outline: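 Human SH-SY5Y neuroblastoma cells pretreated with compound at 100 μM for 6 h, then exposed to 600 μM H₂O₂ for 24 h; viability read by MTT and expressed as protection rate relative to untreated control. DMSO below 0.1% in all groups. Primary single-concentration screen; three independent experiments.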
# SH-SY5Y [2] = assay: Neuroprotection against H2O2-induced cell death in human SH-SY5Y cells preincubated for 6 hrs followed by H2O2 addition and measured after 24 hrs by MTT assay; format: functional, cell-based
# Outline: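 Primary screen at 100 μM, then dose-response. SH-SY5Y cells pretreated, then exposed to 600 μM H₂O₂ (the level chosen from a 100–1000 μM, 24 h viability titration). EC₅₀ is the concentration giving 50% of maximal effect. N-acetyl-L-cysteine served as positive control. DMSO below 0.1%. Mean ± S.E.M. of three experiments.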
# SH-SY5Y [3] = assay: Neuroprotection against H2O2-induced cell death in human SH-SY5Y cells assessed as cell viability at 10 uM preincubated for 6 hrs followed by H2O2 addition and measured after 24 hrs by MTT assay relative to control; format: functional; conditions: read-out: Activity
# Outline: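 SH-SY5Y cells pretreated with 1 at 1 or 10 μM, then exposed to 600 μM H₂O₂. Viability by MTT, expressed as % of control. DMSO below 0.1%. Mean ± S.E.M. of three independent experiments.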
# SH-SY5Y [4] = assay: Neuroprotection against H2O2-induced toxicity in human SH-SY5Y cells assessed as LDH release at 1 uM preincubated for 6 hrs followed by H2O2 addition and measured after 24 hrs (reference value: 339.93 +/- 3.66 U/L); format: functional
# SH-SY5Y [5] = assay: Induction of oxidative stress in non-stimulated human SH-SY5Y cells assessed as reactive oxygen species level at 10 uM after 6 hrs by DHE dye based flow cytometry (reference value: 4.8%); format: cell-based
# SH-SY5Y [6] = assay: Protection against H2O2-induced mitochondrial dysfunction in human SH-SY5Y cells assessed as mitochondrial membrane potential at 10 uM preincubated for 6 hrs followed by H2O2 addition and measured after 24 hrs by Rh123 staining based flow cytometry (reference value: 26.31 +/- 3.32%); format: functional
# Outline: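 ΔΨm examined by inverted fluorescence microscopy and flow cytometry after pretreatment (1, 10 μM) and 600 μM H₂O₂. Reported as % of control. Mean ± S.E.M., three independent experiments.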
# Mus musculus [7] = assay: Induction of motor impairment in C57Bl/6 mouse at 10 mg/kg, ig treated for 10 days measured after 4 to 72 hrs for 3 mins by rota rod test; format: organism-based; conditions: in vivo, po
# Mus musculus [8] = assay: Anti-parkinson's activity in MPTP-induced C57Bl/6 mouse model of Parkinson's disease assessed as increase in tyrosine hydroxylase expression in striatum at 10 to 20 mg/kg, ig pretreated for 10 days followed by MPTP challenge measured 10 days post MPTP addition by DAB staining based immunohistochemistry method; format: functional, organism-based
# Outline: (§1)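 Tissue taken 10 days after MPTP injection from mice dosed orally with 1 (10 or 20 mg/kg). TH in SNpc and striatum by western blot, and by DAB immunostaining. Three of the mice per group analysed. Mean ± S.D., n = 6 mice/group.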
# Mus musculus [9] = assay: Anti-parkinson's activity in MPTP-induced C57Bl/6 mouse model of Parkinson's disease assessed as increase in tyrosine hydroxylase expression in striatum at 10 to 20 mg/kg, ig pretreated for 10 days followed by MPTP challenge measured 10 days post MPTP addition by Western blot analysis; format: functional, organism-based; outline: as §1
# Mus musculus [10] = assay: Anti-parkinson's activity in MPTP-induced C57Bl/6 mouse model of Parkinson's disease assessed as increase in SOD activity in substantia nigra administered intragastrically pretreated for 10 days followed by MPTP challenge measured 10 days post MPTP addition by xanthine oxidase method; format: functional, organism-based
# Outline: (§2)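 Striatum and SNpc from MPTP-treated mice dosed orally with 1 at 10 or 20 mg/kg. MDA level and SOD activity measured. Mean ± S.D., n = 6 mice/group.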
# Mus musculus [11] = assay: Anti-parkinson's activity in MPTP-induced C57Bl/6 mouse model of Parkinson's disease assessed as reduction in MDA level in striatum administered intragastrically pretreated for 10 days followed by MPTP challenge measured 10 days post MPTP addition by thiobarbituric acid method; format: functional, organism-based; outline: as §2
# [12] = Volume of distribution at steady state in Sprague-Dawley rat at 25 mg/kg, po by LC-MS/MS analysis; format: ADME, organism-based; conditions: in vivo
# Outline: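 Male Sprague–Dawley rats (n = 3) dosed i.v. 5 mg/kg (5% DMSO, 2% F68, 93% saline) or p.o. 25 mg/kg (0.5% methylcellulose, 1% Tween 80). Orbital blood at 0.083–24 h (12 points). Plasma concentration–time profiles gave Cl, Vdss, AUC, T1/2, Tmax, Cmax, MRT and absolute F.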
# [13] = Half life in Sprague-Dawley rat at 25 mg/kg, po by LC-MS/MS analysis; format: ADME, organism-based; conditions: in vivo
# Outline: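 Male Sprague–Dawley rats dosed with 1 at 5 mg/kg i.v. (vehicle 5% DMSO, 2% F68, 93% saline) or 25 mg/kg p.o. (0.5% methylcellulose with 1% Tween 80). Orbital blood sampled at 0.083–24 h, 12 time points. Plasma PK parameters derived. Mean ± SD, n = 3.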
# [14] = AUC (0 to infinity) in Sprague-Dawley rat at 5 mg/kg, iv by LC-MS/MS analysis; format: ADME, organism-based; parameters: dose 5 mg/kg, route intravenous, time infinity; conditions: in vivo
# Outline: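 Single intravenous 5 mg/kg dose in 5% DMSO + 2% F68 + 93% saline to male Sprague–Dawley rats (n = 3). Orbital blood samples (100-200 μL) were taken at 12 points over 24 h (0.083 to 24 h). AUC0-∞ was derived from the plasma concentration–time curve and given as mean ± SD.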
# [15] = Activation of PI3K/Akt/mTOR signaling in human SH-SY5Y cells assessed as up regulation of H2O2-induced HO-1 expression at 10 uM preincubated for 6 hrs followed by H2O2 addition and after 24 hrs in presence of PI3K/Akt/mTOR inhibitor rapamycin by Western blot analysis; format: cell-based
# Outline: (§3)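 SH-SY5Y cells preincubated 1 h with one inhibitor: SB203580 10 μM, LY294002 5 μM, U0126 10 μM, SP600125 5 μM or rapamycin 100 nM. Then 1 (10 μM) for 6 h, then 600 μM H₂O₂. HO-1 measured by western blot and densitometry. Mean ± S.E.M., three independent experiments.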
# [16] = Activation of PI3K/Akt/mTOR signaling in human SH-SY5Y cells assessed as up regulation of H2O2-induced HO-1 expression at 10 uM preincubated for 6 hrs followed by H2O2 addition and after 24 hrs in presence of p38 MAPK inhibitor SB203580 by Western blot analysis; format: cell-based; outline: as §3
# SH-SY5Y [17] = assay: Neuroprotection against H2O2-induced cell death in human SH-SY5Y cells assessed as cell viability at 10 uM preincubated for 6 hrs followed by H2O2 addition and measured after 24 hrs in presence of PI3K/Akt/mTOR inhibitor rapamycin by MTT assay relative to control; format: functional; conditions: read-out: Activity
# Outline: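 SH-SY5Y cells preincubated 1 h with LY294002 (5 μM) or rapamycin (100 nM). Then 1 (10 μM) for 6 h, then 600 μM H₂O₂. Viability by MTT. Mean ± S.E.M., three independent experiments.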
smiles,measurement,setting,value
COC(=O)[C@H](Cc1ccccc1)NC(=O)/C=C/c1ccc(O)c(O)c1 [N-CAFFEOYL-PHENYLALANINE METHYL ESTER],Activity,SH-SY5Y [1],>50%
same,EC50,SH-SY5Y [2],4.26 µM
same,viability at 10 µM,SH-SY5Y [3],80.8 to 89%
same,Activity,SH-SY5Y [4],269.12 U/L
same,Activity,SH-SY5Y [5],7.3%
same,Activity,SH-SY5Y [6],98.3%
same,Activity,Mus musculus [7],Non-Toxic
same,Activity,Mus musculus [8],Active
same,Activity,Mus musculus [9],Active
same,Activity,Mus musculus [10],Dose-dependent effect
same,Activity,Mus musculus [11],Dose-dependent effect
same,Vdss,[12],5.98 L/kg
same,half-life,[13],2.7 h
same,AUC(0-inf),[14],3270 ng·h/mL
same,Activity,[15],inactive
same,Activity,[16],Active
same,viability at 10 µM,SH-SY5Y [17],65.9%
